Test results published in ChEMBL document CHEMBL2424619, “Small-molecule ligands of methyl-lysine binding proteins: optimization of selectivity for L3MBTL3” (J Med Chem, 2013).
pIC50: −log10 of the molar value.

Experiments:
PHD finger protein 23 = PHD finger protein 23 (Homo sapiens, UniProt Q9BUL5); experiment: Inhibition of PHF23 (unknown origin) after 30 mins by AlphaScreen assay
Outline: (§1)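 AlphaScreen competition with histone peptide. Compounds in 3-fold, 10-point dilutions, top 10 or 30 μM; buffer 20 mM Tris pH 8.0, 25 mM NaCl, 2 mM DTT, 0.05% Tween-20. Protein-peptide mix 30 min RT, then streptavidin donor plus nickel-chelate acceptor beads (GST acceptor beads for GST-tagged PHF23, JARID1A) 30 min RT dark. Protein-free His6-biotin peptide counterscreen.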

[1] = target: T1, E3 ubiquitin-protein ligase UHRF1 (Homo sapiens, UniProt Q96T88); experiment: Inhibition of UHRF1 (unknown origin) after 30 mins by AlphaScreen assay
T1 sequence (Q96T88 whole entry): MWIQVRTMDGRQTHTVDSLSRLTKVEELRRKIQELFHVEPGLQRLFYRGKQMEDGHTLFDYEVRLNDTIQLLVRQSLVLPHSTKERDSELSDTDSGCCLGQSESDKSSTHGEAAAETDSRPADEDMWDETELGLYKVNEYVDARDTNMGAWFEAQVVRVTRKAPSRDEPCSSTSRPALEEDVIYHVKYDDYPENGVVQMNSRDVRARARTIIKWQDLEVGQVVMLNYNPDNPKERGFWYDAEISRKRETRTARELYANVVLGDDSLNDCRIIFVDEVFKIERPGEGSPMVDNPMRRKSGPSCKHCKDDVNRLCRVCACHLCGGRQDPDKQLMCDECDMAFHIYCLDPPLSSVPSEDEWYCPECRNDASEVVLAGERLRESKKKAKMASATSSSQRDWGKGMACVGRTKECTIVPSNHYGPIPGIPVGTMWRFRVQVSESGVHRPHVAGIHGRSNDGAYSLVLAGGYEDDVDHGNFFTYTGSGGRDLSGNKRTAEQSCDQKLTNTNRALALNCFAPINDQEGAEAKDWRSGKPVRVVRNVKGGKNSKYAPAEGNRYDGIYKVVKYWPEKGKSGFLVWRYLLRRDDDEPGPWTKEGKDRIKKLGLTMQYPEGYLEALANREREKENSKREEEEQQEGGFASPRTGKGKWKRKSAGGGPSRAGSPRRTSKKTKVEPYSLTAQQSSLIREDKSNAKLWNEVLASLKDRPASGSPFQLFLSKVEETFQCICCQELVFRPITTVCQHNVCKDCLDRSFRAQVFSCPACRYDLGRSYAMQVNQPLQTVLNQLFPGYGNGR
Outline: as §1, with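 “dark. […]” for “dark.”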

[2] = target: MBT domain-containing protein 1 (Homo sapiens, UniProt Q05BQ5); experiment: Inhibition of MBTD1 (unknown origin) after 30 mins by AlphaScreen assay; outline: as §1
Sequence of MBT domain-containing protein 1 (Q05BQ5 whole entry, the tested form may be a part): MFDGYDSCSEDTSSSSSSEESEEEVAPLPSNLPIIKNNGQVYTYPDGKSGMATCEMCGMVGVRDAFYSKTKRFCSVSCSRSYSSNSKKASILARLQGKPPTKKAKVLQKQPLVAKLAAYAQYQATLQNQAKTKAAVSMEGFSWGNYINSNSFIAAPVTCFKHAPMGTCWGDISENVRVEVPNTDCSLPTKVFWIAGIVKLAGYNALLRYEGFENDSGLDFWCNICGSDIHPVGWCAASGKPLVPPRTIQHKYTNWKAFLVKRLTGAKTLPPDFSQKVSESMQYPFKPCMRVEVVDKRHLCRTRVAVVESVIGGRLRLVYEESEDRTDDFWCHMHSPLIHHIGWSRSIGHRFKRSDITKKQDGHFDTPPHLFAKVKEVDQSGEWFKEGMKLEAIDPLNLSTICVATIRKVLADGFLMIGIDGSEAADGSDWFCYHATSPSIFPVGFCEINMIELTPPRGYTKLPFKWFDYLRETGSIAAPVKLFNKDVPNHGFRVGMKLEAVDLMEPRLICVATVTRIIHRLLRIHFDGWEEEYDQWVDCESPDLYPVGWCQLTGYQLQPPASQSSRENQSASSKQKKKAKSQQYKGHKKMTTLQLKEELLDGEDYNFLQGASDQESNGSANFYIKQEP

[3] = target: T2, Chromobox protein homolog 7 (Homo sapiens, UniProt O95931); experiment: Inhibition of CBX7 (unknown origin) after 30 mins by AlphaScreen assay; outline: as §1
T2 sequence (O95931 whole entry): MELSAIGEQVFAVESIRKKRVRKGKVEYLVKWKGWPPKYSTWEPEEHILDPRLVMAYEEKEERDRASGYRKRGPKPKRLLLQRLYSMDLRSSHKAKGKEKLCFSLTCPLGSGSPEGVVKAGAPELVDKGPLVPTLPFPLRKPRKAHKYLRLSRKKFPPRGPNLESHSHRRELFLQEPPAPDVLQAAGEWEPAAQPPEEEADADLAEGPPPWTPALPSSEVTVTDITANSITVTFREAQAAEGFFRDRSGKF

[4] = target: T3, Lethal(3)malignant brain tumor-like protein 4 (Homo sapiens, UniProt Q8NA19); experiment: Inhibition of L3MBTL4 (unknown origin) after 30 mins by AlphaScreen assay; outline: as §1
T3 sequence (Q8NA19 whole entry): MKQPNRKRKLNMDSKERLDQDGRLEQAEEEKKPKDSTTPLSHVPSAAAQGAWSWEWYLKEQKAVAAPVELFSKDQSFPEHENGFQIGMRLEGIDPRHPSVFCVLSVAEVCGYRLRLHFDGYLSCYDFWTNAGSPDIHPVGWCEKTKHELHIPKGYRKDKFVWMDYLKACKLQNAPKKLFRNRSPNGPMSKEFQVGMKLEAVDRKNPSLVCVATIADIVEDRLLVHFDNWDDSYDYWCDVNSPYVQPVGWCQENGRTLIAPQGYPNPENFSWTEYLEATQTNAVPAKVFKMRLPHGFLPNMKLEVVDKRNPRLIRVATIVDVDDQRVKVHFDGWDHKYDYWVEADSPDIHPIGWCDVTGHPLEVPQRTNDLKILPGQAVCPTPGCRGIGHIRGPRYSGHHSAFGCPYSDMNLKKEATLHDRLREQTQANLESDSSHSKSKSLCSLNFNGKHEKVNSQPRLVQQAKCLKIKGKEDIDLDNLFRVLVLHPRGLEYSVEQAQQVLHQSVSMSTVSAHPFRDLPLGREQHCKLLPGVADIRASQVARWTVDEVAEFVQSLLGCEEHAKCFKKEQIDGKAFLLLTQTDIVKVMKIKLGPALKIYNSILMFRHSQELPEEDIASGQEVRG

[5] = target: T4, Lethal(3)malignant brain tumor-like protein 3 (Homo sapiens, UniProt Q96JM7); experiment: Inhibition of L3MBTL3 (unknown origin) after 30 mins by AlphaScreen assay; outline: as §1
T4 sequence (Q96JM7 whole entry): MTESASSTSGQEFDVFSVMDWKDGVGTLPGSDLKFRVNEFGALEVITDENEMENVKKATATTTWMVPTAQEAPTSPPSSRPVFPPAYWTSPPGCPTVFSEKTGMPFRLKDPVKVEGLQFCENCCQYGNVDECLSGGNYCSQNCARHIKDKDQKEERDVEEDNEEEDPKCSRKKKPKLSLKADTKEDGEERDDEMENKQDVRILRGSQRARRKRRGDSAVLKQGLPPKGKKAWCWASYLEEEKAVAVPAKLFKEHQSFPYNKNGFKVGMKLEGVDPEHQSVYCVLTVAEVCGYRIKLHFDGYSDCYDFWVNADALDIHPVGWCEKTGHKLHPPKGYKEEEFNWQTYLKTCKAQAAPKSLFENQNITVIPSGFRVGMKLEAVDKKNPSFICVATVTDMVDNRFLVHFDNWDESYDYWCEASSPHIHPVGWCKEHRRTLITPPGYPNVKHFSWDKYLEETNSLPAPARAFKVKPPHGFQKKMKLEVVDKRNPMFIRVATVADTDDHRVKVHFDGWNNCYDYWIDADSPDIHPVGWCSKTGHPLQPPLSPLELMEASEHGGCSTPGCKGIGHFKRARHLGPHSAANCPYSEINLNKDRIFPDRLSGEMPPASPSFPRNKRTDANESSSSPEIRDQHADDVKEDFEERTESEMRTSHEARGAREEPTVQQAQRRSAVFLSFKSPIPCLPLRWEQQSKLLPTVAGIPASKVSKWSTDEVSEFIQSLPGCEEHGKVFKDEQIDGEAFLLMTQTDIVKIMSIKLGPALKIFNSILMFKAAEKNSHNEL

Sequence of PHD finger protein 23 (Q9BUL5 whole entry): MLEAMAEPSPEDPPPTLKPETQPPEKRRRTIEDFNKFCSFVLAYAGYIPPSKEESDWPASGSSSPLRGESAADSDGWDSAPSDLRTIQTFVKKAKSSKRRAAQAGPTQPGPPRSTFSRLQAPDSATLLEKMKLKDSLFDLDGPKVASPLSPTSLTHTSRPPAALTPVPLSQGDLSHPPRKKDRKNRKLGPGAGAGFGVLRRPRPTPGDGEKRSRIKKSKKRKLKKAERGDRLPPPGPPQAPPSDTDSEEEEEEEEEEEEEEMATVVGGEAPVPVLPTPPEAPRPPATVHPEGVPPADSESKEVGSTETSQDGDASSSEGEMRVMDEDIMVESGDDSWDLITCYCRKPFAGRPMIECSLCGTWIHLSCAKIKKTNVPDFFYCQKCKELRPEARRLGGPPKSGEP

| SMILES | pIC50 (PHD finger protein 23) | pIC50 [1] | pIC50 [2] | pIC50 [3] | pIC50 [4] | pIC50 [5] |
| --- | --- | --- | --- | --- | --- | --- |
| CC(C1CCN(C(=O)c2ccc(C(=O)N3CCC(N4CCCC4)CC3)cc2)CC1)N1CCN(C)CC1 (stereo not drawn) | < 5.00 | < 5.00 | < 5.00 | < 5.00 | < 5.00 | 6.52 |
| O=C(c1ccc(CN2CCC(N3CCCC3)CC2)cc1)N1CCC(N2CCCC2)CC1 | < 5.00 | < 5.00 | 5.09 | < 5.00 | < 5.00 | 6.85 |
| CN1CCCC1C1CCN(C(=O)c2ccc(C(=O)N3CCC(C4CCCN4C)CC3)cc2)CC1 (stereo not drawn) | < 5.00 | < 5.00 | < 5.00 | < 5.00 | < 5.00 | 5.77 |
| O=C(c1ccc(C(=O)N2CCC(N3CCOCC3)CC2)cc1)N1CCC(N2CCCC2)CC1 | < 5.00 | < 5.00 | < 5.00 | < 5.00 | < 5.00 | 5.82 |
| Cc1cc(C(=O)N2CCC(N3CCCC3)CC2)c(C)cc1C(=O)N1CCC(N2CCCC2)CC1 | < 5.00 | < 5.00 | < 5.00 | < 5.00 | < 5.00 | 6.68 |
| O=C(c1ccc(C(=O)N2CCC(N3CCC3)CC2)cc1)N1CCC(N2CCC2)CC1 | < 5.00 | < 5.00 | < 5.00 | < 5.00 | < 5.00 | 6.40 |
| O=C(c1ccc(C(=O)N2CC3CNCC3C2)cc1)N1CCC(N2CCCC2)CC1 (stereo not drawn) | < 5.00 | < 5.00 | < 5.00 | < 5.00 | < 5.00 | 5.51 |
| O=C(c1ccc(C(=O)N2CC(N3CCCC3)C2)cc1)N1CCC(N2CCCC2)CC1 | < 5.00 | < 5.00 | < 5.00 | < 5.00 | < 5.00 | 6.48 |
| O=C(c1ccc(C(=O)N2CCC(N3CCCC3)CC2)c2ccccc12)N1CCC(N2CCCC2)CC1 | < 5.00 | < 5.00 | 5.24 | < 5.00 | < 5.00 | 7.14 |

Continued, in another order:

| pIC50 (PHD finger protein 23) | pIC50 [1] | pIC50 [2] | pIC50 [3] | SMILES | pIC50 [4] | pIC50 [5] |
| --- | --- | --- | --- | --- | --- | --- |
| < 5.00 | < 5.00 | 5.01 | < 5.00 | O=C(c1ccc(C(=O)N2CCC(N3CCCC3)CC2)cc1)N1CCC(N2CCCCCC2)CC1 | < 5.00 | 6.57 |
| < 5.00 | < 5.00 | < 5.00 | < 5.00 | O=C(c1ccc(C(=O)N2CCC(N3CCCC3)CC2)nc1)N1CCC(N2CCCC2)CC1 | < 5.00 | 6.96 |
| < 5.00 | < 5.00 | < 5.00 | < 5.00 | O=C(c1cccc(C(=O)N2CCC(N3CCCC3)CC2)c1)N1CCC(N2CCCC2)CC1 | < 5.00 | 6.44 |
| < 5.00 | < 5.00 | 5.00 | < 5.00 | O=C(c1ccc(C(=O)N2CCC(N3CCCC3)CC2)cc1)N1CCC(N2CCCCC2)CC1 | < 5.00 | 6.64 |
